Laboratory results published in PubChem BioAssay.
Results filed as inconclusive are left out.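 The calls were made as follows, unless noted: active = inhibition over a set limit, the all-compound mean plus 3 SD, in both replicate runs; inconclusive = over that limit in just one replicate run; inactive = at or under that limit in both runs.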

Legend:
[1] = S. cerevisiae growth inhibition in permissive medium (OD615), pilot counter-assay for S. cerevisiae lifespan shortening project, permissive growth control (AID 705;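 active = growth inhibition above 25% in both replicates, a cutoff set 3 SD above the mean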); conditions: OD615, 24 h, at 10 µM, hits give high values
Method in brief: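 System: S. cerevisiae with engineered DeaD lifespan system. Medium: SC raffinose/galactose permissive medium. Doses: single compound dose of 10 µM, 0.25% DMSO final. Schedule: 24 h exposure, 30 °C. Measured by: OD615 turbidity read. Read-out: growth inhibition.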

[2] = S. cerevisiae growth inhibition in restrictive medium, OD615, pilot screen, restrictive growth control, yeast lifespan reduction project (AID 706;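 active = growth inhibition above a set limit, 3 SD over mean compound inhibition, in both replicates, cut at about 43% in these data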;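 also: modified DeaD lifespan yeast strain shifted to restrictive glucose medium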); conditions: OD615, 48 h, at 10 µM, hits give high values
Method in brief: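 Assay system – genetically modified Saccharomyces cerevisiae, DeaD replicative lifespan assay strain · Medium – CSMM-D glucose medium · Doses – 10 µM compound, 0.25% DMSO · Times – 4 h pre-incubation, 48 h exposure at 30 °C · Signal – optical density at 615 nm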

[3] = doxorubicin toxicity protection in MRP-1 cells – H69AR cells, CellTiter-Glo, duplicate, MRP-1 activator project, pilot screen (AID 807;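 active = viability increase at or above a cutoff of the median across tested compounds plus 3 SD, cut at about 8.5% in these data, passing the limit was not always enough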;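 also: compound pretreatment 18-22 h then 72 h combined with doxorubicin; 0% = doxorubicin alone and 100% = vehicle without doxorubicin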); conditions: H69AR viability with doxorubicin, CellTiter-Glo luminescence; at 10 µM; hits give high values
[4] = viability of HCT116 without oncogenic beta-catenin – human colon tumor cells, pilot screen (AID 823;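 active = cell viability at or below a set limit in both duplicate runs, the limit being the all-compound median minus 4 SD, cut at about 23% in these data, passing the limit was not always enough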;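 also: 0% = wells killed by 20 µM Hyamine and 100% = untreated DMSO cell wells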); conditions: HCT116 beta-catenin knockout viability, CellTiter-Glo, 60 h; at 10 µM; hits give low values
[5] = viability of PTEN-null HCT116 cells – cell-based, HCT116 clonal line, CellTiter-Glo, pilot screen (AID 824;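 active = viability at or below 27.92% in each of two runs, the all-compound median minus 4 SD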;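 also: 0% = 20 µM Hyamine control and 100% = vehicle cell control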); conditions: HCT116 PTEN-deleted viability, 60 h, at 10 µM, hits give low values
[6] = RAM pathway blockade in budding yeast – dse1pr::URA3 reporter, 5-FOA selection, pilot screen (AID 869);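 also: 0% = DMSO wells with no growth and 100% = 10 µM 1-NA-PP1 with full growth; RAM network block rescues cells from 5-FOA so hits raise OD615 growth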; conditions: S. cerevisiae dse1pr::URA3 5-FOA growth, OD615, 2 d; at 10 µM; hits give high values; strain carries analog-sensitive mutant Cbk1 kinase
[7] = RAM signaling pathway blockade in yeast – S. cerevisiae, Pdr1DBD-CYC8 efflux-inhibited sensitized strain, primary screen (AID 1298;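 active = RAM network inhibition above 8.4% in each of two replicates, 3 SD over the compound average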;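 also: 0% = DMSO untreated cells without growth and 100% = 10 µM 1-NA-PP1 full growth; higher means more yeast growth rescued from 5-FOA killing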); conditions: S. cerevisiae cbk1-as DSE1-URA3 strain, 5-FOA growth OD615, 2 d; at 50 µM; hits give high values

COc1cccc(N2CCN(C(=O)C3CCCN(S(=O)(=O)c4cnc[nH]4)C3)CC2)c1 (stereo unspecified)
inactive: growth inhibition [1] 11.1% | growth inhibition [2] 8.66% | viability increase [3] 0.99% | viability [4] 97% | viability [5] 93% | inhibition [6] -0.27% | RAM network inhibition [7] -0.88%

CCc1nnc(NC(=O)c2ccc(S(=O)(=O)N3CCOCC3)cc2)s1
inactive: growth inhibition [1] -10.4% | growth inhibition [2] -20.2% | viability increase [3] -1.63% | viability [4] 105% | viability [5] 94.6% | inhibition [6] 1.92% | RAM network inhibition [7] 9.48%

CCc1nc2oc(C(=O)c3ccccc3)c(N)c2c2c1COC(C)(C)C2
inactive: growth inhibition [1] -10.5% | growth inhibition [2] -9.15% | viability increase [3] -4.48% | viability [4] 81.6% | viability [5] 80.1% | inhibition [6] 0.79% | RAM network inhibition [7] 0.85%

CC1Cc2nc(SCC(=O)NCc3ccco3)n(Cc3ccccc3)c(=O)c2S1 (stereo unspecified)
inactive: growth inhibition [1] -6.15% | growth inhibition [2] -15.7% | viability increase [3] -6.41% | viability [4] 91.1% | viability [5] 87.3% | inhibition [6] 3.45% | RAM network inhibition [7] 3.84%

COc1ccc(Cl)cc1S(=O)(=O)N1CCN(C)CC1
inactive: growth inhibition [1] 1.3% | growth inhibition [2] -7.12% | viability increase [3] -2.26% | viability [4] 100% | viability [5] 86.8% | inhibition [6] 1.67% | RAM network inhibition [7] 5.97%

O=C(NCCCc1ccccc1)C1CCN(c2nnc(-n3cccc3)s2)CC1
inactive: growth inhibition [1] -1.03% | growth inhibition [2] 0.98% | viability increase [3] 3.79% | viability [4] 93.3% | viability [5] 97% | inhibition [6] 0.175% | RAM network inhibition [7] 5.38%

Cc1ccc(C(=O)N2CCN(C(=O)CN3CCOCC3)C2)cc1
inactive: growth inhibition [1] -4.56% | growth inhibition [2] -13.1% | viability increase [3] -1.25% | viability [4] 95% | viability [5] 97.3% | inhibition [6] -0.175% | RAM network inhibition [7] 0.11%

CC(C)OC(=O)c1nnc(Cc2ccc(Cl)cc2)o1
inactive: growth inhibition [1] -6.46% | growth inhibition [2] 9.87% | viability increase [3] 0.7% | viability [4] 102% | viability [5] 102% | inhibition [6] -0.06% | RAM network inhibition [7] 1.93%

CC(=O)c1ccc(OCC(O)CN2C(C)(C)CC(O)CC2(C)C)cc1 (stereo unspecified)
inactive: growth inhibition [1] -16.9% | growth inhibition [2] -12.3% | viability increase [3] 1.37% | viability [4] 105% | viability [5] 96.8% | inhibition [6] 1.66% | RAM network inhibition [7] 7.12%

CCC(=O)N=c1sc2c(C)cc(C)cc2n1CC(=O)OC
inactive: growth inhibition [1] -9.96% | growth inhibition [2] -16.1% | viability increase [3] -0.83% | viability [4] 92.4% | viability [5] 88.7% | inhibition [6] 1.55% | RAM network inhibition [7] 2.76%

Cc1cccc(CCNC(=O)CN(C)S(=O)(=O)c2ccc3c(c2)c(=O)n(C)c(=O)n3C)c1
inactive: growth inhibition [1] -12.1% | growth inhibition [2] -22.2% | viability increase [3] -0.92% | viability [4] 102% | viability [5] 90.4% | inhibition [6] 1.75% | RAM network inhibition [7] 2.91%

CC(C)Cn1c(CNC(=O)c2ccccc2)nc2ccccc21
inactive: growth inhibition [1] -4.34% | growth inhibition [2] -13.4% | viability increase [3] -2.23% | viability [4] 99.6% | viability [5] 93.1% | inhibition [6] 0.785% | RAM network inhibition [7] -0.78%

CCOC(=O)c1[nH]c(=O)[nH]c1CSc1nc(C)cc(C)n1
inactive: growth inhibition [1] -4.23% | growth inhibition [2] 7.25% | viability increase [3] -3.65% | viability [4] 102% | viability [5] 96.9% | inhibition [6] 0.985% | RAM network inhibition [7] 5.37%

COc1cc2[nH]c(=O)n(CCC(=O)NC3CCN(Cc4ccccc4)CC3)c(=O)c2cc1OC
inactive: growth inhibition [1] -0.585% | growth inhibition [2] -8.45% | viability increase [3] -1.84% | viability [4] 101% | viability [5] 94.3% | inhibition [6] 2.09% | RAM network inhibition [7] -0.53%

O=C(Cn1cc2c(n1)CCCC2)NCC1CCCO1 (stereo unspecified)
inactive: growth inhibition [1] -2.07% | growth inhibition [2] 3.85% | viability increase [3] 0.41% | viability [4] 103% | viability [5] 95.9% | inhibition [6] 1.89% | RAM network inhibition [7] 4.01%

COc1ccc(NC(=O)C2CCCN(S(=O)(=O)c3cccnc3)C2)c(OC)c1 (stereo unspecified)
inactive: growth inhibition [1] -9.3% | growth inhibition [2] -2.6% | viability increase [3] 1.08% | viability [4] 104% | viability [5] 97.1% | inhibition [6] 1.57% | RAM network inhibition [7] -0.22%

O=C(c1cc2nc(-c3ccco3)cc(C(F)(F)F)n2n1)N1CCCCCC1
inactive: growth inhibition [1] -9.02% | growth inhibition [2] -9.3% | viability increase [3] -3.73% | viability [4] 86.3% | viability [5] 83.7% | inhibition [6] 0.805% | RAM network inhibition [7] 3.38%

CCCC(=O)c1c(NC)cc(C)oc1=O
inactive: growth inhibition [1] -7.03% | growth inhibition [2] 4.71% | viability increase [3] -0.53% | viability [4] 97.2% | viability [5] 92.2% | inhibition [6] 0.62% | RAM network inhibition [7] 3.99%
